Data from ChEMBL document CHEMBL3046311, “Synthesis and antifungal activities of alkyl N-(1,2,3-thiadiazole-4-carbonyl) carbamates and S-alkyl N-(1,2,3-thiadiazole-4-carbonyl) carbamothioates” (2005).

Assays:
Format in all cases: functional
Details in all cases: read-out: GI
Alternaria kikuchiana [1] = experiment: Fungistatic activity against Alternaria kikuchiana assessed as inhibition of mycelial growth measured at 5 ug/mL at 28 degC after 72 hr relative to control
How it was run: (§1)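 Compounds in acetone at stock levels of 500 and 50 µg/mL; 1 mL of stock mixed into 9 mL thawed potato dextrose agar at 50 °C and poured. Solidified plates were inoculated with a 4 mm mycelial disk, inverted, and held at 28 °C for 72 h. Water served as negative control, in triplicate. Inhibition was calculated as (C−T)/C × 100% from colony radii.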

Fusarium graminearum [2] = experiment: Fungistatic activity against Fusarium graminearum assessed as inhibition of mycelial growth measured at 5 ug/mL at 28 degC after 72 hr relative to control
How it was run: (§2)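 Poisoned-food plate assay with Gibberella zeae. Compound in acetone (500 or 50 µg/mL stocks) is mixed 1:9 with molten potato dextrose agar at 50 °C and poured. Once set, plates are inoculated with a 4 mm mycelium disk, inverted, and held 72 h at 28 °C. Water is the negative control, run in triplicate. Colony radius is measured, and inhibition = (C−T)/C × 100%.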

Fusarium graminearum [3] = experiment: Fungistatic activity against Fusarium graminearum assessed as inhibition of mycelial growth measured at 50 ug/mL at 28 degC after 72 hr relative to control; how it was run: as §2
Alternaria kikuchiana [4] = experiment: Fungistatic activity against Alternaria kikuchiana assessed as inhibition of mycelial growth measured at 50 ug/mL at 28 degC after 72 hr relative to control; how it was run: as §1

| Compound | inhibition of growth at 5 µg/mL (Alternaria kikuchiana [1]) [%] | inhibition of growth at 5 µg/mL (Fusarium graminearum [2]) [%] | inhibition of growth at 50 µg/mL (Fusarium graminearum [3]) [%] | inhibition of growth at 50 µg/mL (Alternaria kikuchiana [4]) [%] |
| --- | --- | --- | --- | --- |
| CCCCOC(=O)NC(=O)c1csnn1 | 23 | 6 | 11 | 50 |
| CCCCCOC(=O)NC(=O)c1csnn1 | 36 | 4 | 42 | 45 |
| CC(C)CCOC(=O)NC(=O)c1csnn1 | 25 | 15 | 100 | 50 |
| CCCCCCOC(=O)NC(=O)c1csnn1 | 54 | 23 | 92 | 90.7 |
| CCCCCCCOC(=O)NC(=O)c1csnn1 | 20 | 78 | 92 | 50 |
| CCCCCCCCOC(=O)NC(=O)c1csnn1 | 20 | 63 | 81 | 50 |
| CCCCCCCCCOC(=O)NC(=O)c1csnn1 | 27 | 23 | 60 | 50 |
| CCCCCCCCCCOC(=O)NC(=O)c1csnn1 | 54 | 42 | 75 | 54 |
| CCCCCCCCCCCOC(=O)NC(=O)c1csnn1 | 10 | 59 | 78 | 40 |
| O=C(NC(=O)c1csnn1)OC1CCCCC1 | 32 | 0 | 17 | 59 |
| CCCCCCCCCCCCCCOC(=O)NC(=O)c1csnn1 | 15 | 0 | 100 | 50 |
| CCCCCCCCCCCCCCCCOC(=O)NC(=O)c1csnn1 | 14 | 0 | 67 | 27 |
| O=C(NC(=O)c1csnn1)OCCCCCCCCCCBr | 0 | 25 | 42 | 41 |
| O=C(NC(=O)c1csnn1)OCCCCCCCCCCCCBr | 13 | 6 | 21 | 36 |
| CCCSC(=O)NC(=O)c1csnn1 | 9 | 27 | 54 | 36 |
| CCCCSC(=O)NC(=O)c1csnn1 | 32 | 0 | 10 | 36 |
| CCCCCCSC(=O)NC(=O)c1csnn1 | 4 | 25 | 75 | 27 |
| CCCCCCCSC(=O)NC(=O)c1csnn1 | 4 | 12 | 35 | 32 |
| CCCCCCCCSC(=O)NC(=O)c1csnn1 | 0 | 10 | 31 | 18 |
